Screening data deposited in PubChem by several laboratories.
This excerpt belongs to a sample that is enriched for hits.
GAA850 FXN act: FXN promoter activators, primary screen, cell-based, luciferase luminescence, HEK293 lucGAA850; HEK293 lucGAA850 FXN promoter luciferase reporter, 24 h; percent of 10 µM SAHA response; activation, % at 6 µM; hit rate 0.56% among 360,000; AID 540364, 2011;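 active means activation above the average of all compounds screened plus 3 SD, cutoff fixed separately per campaign, cut at about 7.5% in these data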
XBP1 UPR activ: activators of adaptive XBP1 UPR arm, primary screen, cell-based, CHO-XBP1 luciferase reporter, luminescence, uHTS; IRE1-XBP1 UPR activation; percent of tunicamycin response, DMSO as zero; hit rate 0.33% among 330,000; AID 463104, 2010; activation, % at 20 µM;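 active means versus positive control, 20 µM dose yields 30% or more activation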
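Material: CHO cell line with stable XBP1 luciferase reporter; schedule: 16-18 h cell attachment at 37 °C, then 6 h compound exposure; signal: glow luminescence from Steady-Glo reagent; medium: serum-containing F12 medium, 10% FBS; benchmarks: tunicamycin 10 µg/mL and vehicle-only wells; read-out: percent activation relative to tunicamycin reference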
CHOP inh: inhibitors of CHOP promoter induction, primary screen, cell-based, unfolded protein response, luciferase reporter; CHO-K1 CHOP-promoter luciferase, tunicamycin-induced, 15-18 h; inhibition, % at 10 µM; hit rate 3.8% among 220,000; AID 2732, 2010;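 active means compounds that reduced the stress-induced luciferase reporter signal by more than about 70% of percent inhibition, limit read from the data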
UPR CHOP act: activators of apoptotic CHOP UPR arm, primary screen, cell-based, CHO-CHOP luciferase reporter, luminescence, uHTS; UPR activation; percent of tunicamycin response over DMSO baseline; activation, % at 10 µM; hit rate 0.34% among 330,000;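 active means at 10 µM dose, activation of 40% or more, normalized to positive control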
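System: CHO CHOP reporter cells. Amount: 500 cells per well. Buffer or medium: F12 medium, 10% FBS. Compound dosing: one dose, 10 µM in 0.5% DMSO. Incubation: 6 h compound exposure at 37 °C after overnight seeding. Technique: Steady-Glo luciferase luminescence. Benchmarks: tunicamycin and DMSO controls.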
CHOP inh conf: retest of CHOP induction inhibitors, confirmation, cell-based. shares compounds with CHOP inh. CHO-CHOP promoter luciferase reporter, tunicamycin-induced, luminescence. inhibition, % at 10 µM. hit rate 45% among 2,100. AID 504437, 2011;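 active means mean of three repeat readings of reporter signal inhibition above a set limit, cut at about 70% in these data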
Numbers stand for hits.

How did Cc1ccc(NC(=O)CSc2nc3ccccc3c3nc(CCc4c(C)n[nH]c4C)nn23)cc1F do in these assays?
GAA850 FXN act: inactive; XBP1 UPR activ: inactive; CHOP inh: 107.7; UPR CHOP act: inactive; CHOP inh conf: 78.6

What do the screens show for `O=C(Nc1ccc2c(c1)OCCO2)c1cc(-c2ccccn2)nc2ccc(Br)cc12`?
GAA850 FXN act: inactive; XBP1 UPR activ: inactive; CHOP inh: 101; UPR CHOP act: inactive; CHOP inh conf: inactive

Results for N#C/C(=C\c1ccc(F)cc1)c1nc(-c2ccco2)cs1 ?
GAA850 FXN act: inactive; XBP1 UPR activ: inactive; CHOP inh: 105; UPR CHOP act: inactive; CHOP inh conf: inactive

How did Cc1ccc2oc(-c3cccc(NC(=O)Cc4cccs4)c3)nc2c1 do in these assays?
GAA850 FXN act: inactive; XBP1 UPR activ: inactive; CHOP inh: 98; UPR CHOP act: inactive; CHOP inh conf: inactive

How did O=C(O)CCC(NC(=O)c1ccccc1C(=O)O)C(=O)O (configuration not stated) do in these assays?
CHOP inh: inactive

What do the screens show for `CC(C)=NNc1nc2sc3c(c2c(=O)[nH]1)CC(C)(C)OC3`?
GAA850 FXN act: inactive; XBP1 UPR activ: inactive; CHOP inh: inactive; UPR CHOP act: inactive

Results for Cc1c(-c2cccc(Cl)c2)nc2ccccc2c1C(=O)OC/C(O)=C(\C#N)c1nc2ccccc2[nH]1 ?
GAA850 FXN act: inactive; XBP1 UPR activ: inactive; CHOP inh: 105; UPR CHOP act: inactive; CHOP inh conf: inactive

What do the screens show for `O=S(=O)(NC1CC1)c1ccc(S(=O)(=O)N2CCCC3(CCCCC3)C2)cc1`?
GAA850 FXN act: inactive; XBP1 UPR activ: inactive; CHOP inh: 97.4; UPR CHOP act: inactive; CHOP inh conf: 98.4

What do the screens show for `c1ccc(Nc2ccc3c4c(cccc24)CC3)cc1`?
GAA850 FXN act: inactive; XBP1 UPR activ: inactive; CHOP inh: 100; UPR CHOP act: inactive; CHOP inh conf: inactive

How did CC1CCC(C(C)C)C(OCC(O)CN2CCN(Cc3ccccc3)CC2)C1 (configuration not stated) do in these assays?
GAA850 FXN act: inactive; XBP1 UPR activ: inactive; CHOP inh: 99.4; UPR CHOP act: inactive; CHOP inh conf: 103.5

How did CC1=NOC(=O)/C1=C/c1ccc2c(c1)OCO2 do in these assays?
GAA850 FXN act: inactive; XBP1 UPR activ: inactive; CHOP inh: 100; UPR CHOP act: inactive; CHOP inh conf: inactive

Results for COC(=O)c1cn(NC(=O)CCC2CCCC2)c(=O)c2ccccc12 ?
GAA850 FXN act: inactive; XBP1 UPR activ: inactive; CHOP inh: inactive; UPR CHOP act: inactive

How did CCOC(=O)c1[nH]c2ccc(OC)cc2c1NC(=O)/C=C/c1ccc2c(c1)OCO2 do in these assays?
GAA850 FXN act: inactive; XBP1 UPR activ: inactive; CHOP inh: 102.0; UPR CHOP act: inactive; CHOP inh conf: inactive

How did O=C(c1ccc(Cl)cc1)N1CCC(O)(CSc2ccc(Cl)cc2Cl)CC1 do in these assays?
GAA850 FXN act: inactive; XBP1 UPR activ: inactive; CHOP inh: 108.7; UPR CHOP act: inactive; CHOP inh conf: 87.0

What do the screens show for `Cc1ccc(C(C)C)c(OCC(=O)OCC(=O)NC2CC2)c1`?
GAA850 FXN act: inactive; XBP1 UPR activ: inactive; UPR CHOP act: inactive

How did CC(=O)C1=C(C)NC(SCC(=O)c2ccc(-c3ccccc3)cc2)=C(C#N)C1c1cccnc1 (configuration not stated) do in these assays?
XBP1 UPR activ: inactive; CHOP inh: 97; UPR CHOP act: inactive; CHOP inh conf: inactive

What do the screens show for `O=C(Nc1ccc2c(c1)OCO2)c1csc([C@@H]2O[C@H](CO)[C@H](O)[C@H](O)[C@H]2O)n1`?
GAA850 FXN act: inactive

How did Cc1ccc(-c2nc(N)sc2-c2ccc(C)cc2)cc1 do in these assays?
GAA850 FXN act: inactive; CHOP inh: 96.9; CHOP inh conf: 114.5

What do the screens show for `CCCCC(=O)N(C)c1c(C)nc2ccc(C(=O)N3CCN(c4ccccc4)CC3)cn12`?
GAA850 FXN act: inactive

Results for O=C(/C=C/c1cccc(C(F)(F)F)c1)Nc1cccc(C(F)(F)F)c1 ?
GAA850 FXN act: inactive; XBP1 UPR activ: inactive; CHOP inh: 96.8; UPR CHOP act: inactive; CHOP inh conf: 100.0

Results for CC1=NOC(=O)/C1=C\c1ccc2c(c1)OCO2 ?
GAA850 FXN act: inactive; XBP1 UPR activ: inactive; CHOP inh: 101; UPR CHOP act: inactive; CHOP inh conf: inactive

How did CCOc1cc(/C=C2/C(=O)ON=C2C)ccc1OCc1ccc(F)cc1 do in these assays?
GAA850 FXN act: inactive; XBP1 UPR activ: inactive; CHOP inh: 99.5; UPR CHOP act: inactive; CHOP inh conf: 124.5

How did O=C(NNC(=O)c1cc(S(=O)(=O)N2CCOCC2)ccc1Cl)c1ccc(F)cc1 do in these assays?
GAA850 FXN act: inactive

Results for O=C(c1ccccc1)c1ccccc1N1C(=O)C=CC1=O ?
GAA850 FXN act: inactive; XBP1 UPR activ: inactive; CHOP inh: inactive; UPR CHOP act: inactive

What do the screens show for `CNC(=S)N1CCC(C(=O)c2ccc(Cl)cc2)CC1`?
GAA850 FXN act: inactive

What do the screens show for `Cc1ccc(NC(=O)C2(C)CCN2C(=O)C2CCCCC2)cc1C` (configuration not stated)?
GAA850 FXN act: inactive

Results for CNc1cc(-c2cc(OC)ccc2OC)ncn1 ?
GAA850 FXN act: inactive

What do the screens show for `CCc1cc(C(=O)c2ccccc2)c(N)s1`?
GAA850 FXN act: inactive; XBP1 UPR activ: inactive; UPR CHOP act: inactive

Results for COc1cc(C(=O)Nc2cccc(-c3nc4cc(C)ccc4o3)c2C)cc(OC)c1OC ?
GAA850 FXN act: inactive; XBP1 UPR activ: inactive; CHOP inh: 108; UPR CHOP act: inactive; CHOP inh conf: inactive

How did COc1cc(C(c2c(C)[nH][nH]c2=O)c2c(C)[nH][nH]c2=O)ccc1OCc1ccc([N+](=O)[O-])cc1 do in these assays?
GAA850 FXN act: inactive; XBP1 UPR activ: inactive; CHOP inh: inactive; UPR CHOP act: inactive

How did CC1CCC(C(C)C)C(OC(=O)CSc2nccc(=O)[nH]2)C1 (configuration not stated) do in these assays?
GAA850 FXN act: inactive; XBP1 UPR activ: inactive; CHOP inh: inactive; UPR CHOP act: inactive

What do the screens show for `CCOC(=O)c1ccc(NC(=O)c2ccc(NS(C)(=O)=O)cc2)cc1`?
GAA850 FXN act: inactive; XBP1 UPR activ: inactive; CHOP inh: inactive; UPR CHOP act: inactive

How did CC(C)C(=O)N1CCC1(C)C(=O)NCc1ccc(F)cc1Cl (configuration not stated) do in these assays?
GAA850 FXN act: inactive

Results for Cc1ccc(NC(=O)Nc2cc(Cl)ccc2C2COC(=O)C2=N)cc1 (configuration not stated) ?
GAA850 FXN act: inactive; XBP1 UPR activ: inactive; CHOP inh: 101.0; UPR CHOP act: inactive; CHOP inh conf: inactive

What do the screens show for `CC(/C=N/Nc1nnc2c(n1)[nH]c1ccccc12)=C\c1ccco1`?
GAA850 FXN act: inactive; XBP1 UPR activ: inactive; CHOP inh: 107; UPR CHOP act: inactive; CHOP inh conf: inactive
